Assay results: the RNAGym collection of RNA variant scans (doi:10.1126/science.aae0568)
This sample holds only a part of the variants without activity.

B1: tRNA (parent)
chain: GUUCCGUUGGCGUAAUGGUAACGCGUCUCCCUCCUAAGGAGAAGACUGCGGGUUCGAGUCCCGUACGGAACG

Variants of: B1
Assay: yeast fitness relative to wild type (ratio to wild type); higher = fitter; tRNA-Arg(CCU), competitive growth, 37 C, YPD
Summary of the method: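 Variants of the tRNA-Arg(CCU) gene, chemically synthesised with a 3% per-site mutation rate at 69 sites, were placed at the native genomic locus in Saccharomyces cerevisiae. The pooled strains were competed in YPD at 37°C for 24 hours in six parallel replicates. Gene amplicons from the start population and from each end population were read by 100-nucleotide paired-end sequencing. Darwinian fitness relative to wild type came from changes in genotype frequencies; genotypes needed ≥ 100 starting reads, and estimates < 0.5 were set to 0.5.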

Q: For GUUCCGUUGGCGUAAUGGUAACGCGUCUCCCUCCUAAGGAGAAGAUUGCCGGUUCGAGUCCCGUACGGAACG, which yeast fitness is on record?
A: The yeast fitness was 0.819.

Q: For GUUCCGUUGGCGUAAUGGUAACGCGUCUCCCUCCUAAGGAGAAGAUUGCGAGUUCGAGUCCCGUACGGAACG, which yeast fitness is on record?
A: The yeast fitness was 1.02.

Q: For GUUCCGUUGGCGUAAUGGUAACGCGUCUCCCUCCUAAGGAGAAGAUUGCGCGUUCGAGUCCCGAACGGAACG, which yeast fitness is on record?
A: The yeast fitness was ≤ 0.5.

Q: For GUUCCGUUGGCGUAAUGGUAACGCGUCUCCCUCCUAAGGAGAAGAUUGCGGCUUCGUGUCCCGUACGGAACG, which yeast fitness is on record?
A: Its yeast fitness is ≤ 0.5.

Q: For GUUCCGUUGGCGUAAUGGUAACGCGUCUCCCUCCUAAGGAGAAGAUUGCGGGUUCAAGUCCCGUACAGAACG, which yeast fitness is on record?
A: Its yeast fitness is 0.686.

Q: Which yeast fitness does the source give for GUUCCGUUGGCGUAAUGGUAACGCGUCUCCCUCCUAAGGAGAAGAUUGCGGGUUCGAAUCCUGUACGGAACG here?
A: The yeast fitness was 0.665.

Q: Which yeast fitness does the source give for GUUCCGUUGGCGUAAUGGUAACGCGUCUCCCUCCUAAGGAGAAGAUUGCGGGUUCGAGUCCCGUACCGAACG here?
A: Its yeast fitness is 1.02.

Q: For GUUCCGUUGGCGUAAUGGUAACGCGUCUCCCUCCUAAGGAGAAGAUUGCGGGUUCGAGUCCCGUACGAAACG, which yeast fitness is on record?
A: Its yeast fitness is 0.9.

Q: With GUUCCGUUGGCGUAAUGGUAACGCGUCUCCCUCCUAAGGAGAAGAUUGCGGGUUCGAGUCCCGUACGUAACG as the variant, how does the yeast fitness read?
A: Its yeast fitness is 0.857.

Q: Which yeast fitness does the source give for GUUCCGUUGGCGUAAUGGUAACGCGUCUCCCUCCUAAGGAGAAGAUUGCGGGAUCGAGUCCCGUACGGAACG here?
A: Its yeast fitness is 0.704.

Q: With GUUCCGUUGGCGUAAUGGUAACGCGUCUCCCUCCUAAGGAGAAGAUUGCGGGUCCGAGUCCCGUACGGAACG as the variant, how does the yeast fitness read?
A: The yeast fitness was 0.717.

Q: With GUUCCGUUGGCGUAAUGGUAACGCGUCUCCCUCCUAAGGAGAAGAUUGCGGGUUCGAGCCCCGUACGGAACG as the variant, how does the yeast fitness read?
A: Its yeast fitness is 1.03.

Q: With GUUCCGUUGGCGUAAUGGUAACGCGUCUCCCUCCUAAGGAGAAGAUUGCGGGUUCGAGGCCCGUACGGAACG as the variant, how does the yeast fitness read?
A: Its yeast fitness is 0.962.

Q: Which yeast fitness does the source give for GUUCCGUUGGCGUAAUGGUAACGCGUCUCCCUCCUAAGGAGAAGACAGCGGGUUCGGGUCCCGUACGGAACG here?
A: Its yeast fitness is 0.923.

Q: For GUUCCGUUGGCGUAAUGGUAACGCGUCUCCCUCCUAAGGAGAAGACAGCGGGUUCGAGUCCCGUGCGGAACG, which yeast fitness is on record?
A: Its yeast fitness is 0.937.

Q: Which yeast fitness does the source give for GUUCCGUUGGCGUAAUGGUAACGCGUCUCCCUCCUAAGGAGAAGACAGCGGGUUCGAGUCCCGUACGGCACG here?
A: Its yeast fitness is 0.82.

Q: With GUUCCGUUGGCGUAAUGGUAACGCGUCUCCCUCCUAAGGAGAAGACAGGGGGUUCGAGUCCCGUACGGAACG as the variant, how does the yeast fitness read?
A: The yeast fitness was 0.767.

Q: With GUUCCGUUGGCGUAAUGGUAACGCGUCUCCCUCCUAAGGAGAAGACAGUGGGUUCGAGUCCCGUACGGAACG as the variant, how does the yeast fitness read?
A: Its yeast fitness is 0.913.

Q: Which yeast fitness does the source give for GUUCCGUUGGCGUAAUGGUAACGCGUCUCCCUCCUAAGGAGAAGACAGUGGGUUCGAGUCCCGUCCGGAACG here?
A: The yeast fitness was 0.702.

Q: With GUUCCGUUGGCGUAAUGGUAACGCGUCUCCCUCCUAAGGAGAAGACAGCGGGUUCGAGUCCGGUACGGAACG as the variant, how does the yeast fitness read?
A: The yeast fitness was 0.856.

Q: With GUUCCGUUGGCGUAAUGGUAACGCGUCUCCCUCCUAAGGAGAAGACAACGGGUUCGAGUCCCGUACGGAACG as the variant, how does the yeast fitness read?
A: Its yeast fitness is 0.867.

Q: For GUUCCGUUGGCGUAAUGGUAACGCGUCUCCCUCCUAAGGAGAAGACAACGGGUUCGAGUCCCGUACGGAUCG, which yeast fitness is on record?
A: The yeast fitness was 0.748.

Q: Which yeast fitness does the source give for GUUCCGUUGGCGUAAUGGUAACGCGUCUCCCUCCUAAGGAGAAGACAGCAGGUUCGAGUCCCGUACGGAACG here?
A: Its yeast fitness is 0.831.

Q: With GUUCCGUUGGCGUAAUGGUAACGCGUCUCCCUCCUAAGGAGAAGACAGCGAGUUCGAGUCCCGUACGGGACG as the variant, how does the yeast fitness read?
A: Its yeast fitness is ≤ 0.5.

Q: With GUUCCGUUGGCGUAAUGGUAACGCGUCUCCCUCCUAAGGAGAAGACAGCGGGUUCGAGUCCCGUACGCAACG as the variant, how does the yeast fitness read?
A: The yeast fitness was 0.606.

Q: Which yeast fitness does the source give for GUUCCGUUGGCGUAAUGGUAACGCGUCUCCCUCCUAAGGAGAAGACAGCGGGCUCGAGUCCCGUACGGAACG here?
A: Its yeast fitness is 0.7.

Q: Which yeast fitness does the source give for GUUCCGUUGGCGUAAUGGUAACGCGUCUCCCUCCUAAGGAGAAGACCGCGGGUUCGCGUCCCGUACGGAACG here?
A: Its yeast fitness is 0.524.

Q: With GUUCCGUUGGCGUAAUGGUAACGCGUCUCCCUCCUAAGGAGAAGACCGCGGGUUCGAGUCCCGUCGGGAACG as the variant, how does the yeast fitness read?
A: The yeast fitness was ≤ 0.5.

Q: For GUUCCGUUGGCGUAAUGGUAACGCGUCUCCCUCCUAAGGAGAAGACCGCGGGUUCGAGUCCCGUGCGGAACG, which yeast fitness is on record?
A: The yeast fitness was 0.92.

Q: For GUUCCGUUGGCGUAAUGGUAACGCGUCUCCCUCCUAAGGAGAAGACCGCGGGUUCGAGUCCCGUACGGAGCG, which yeast fitness is on record?
A: Its yeast fitness is 1.03.

Q: Which yeast fitness does the source give for GUUCCGUUGGCGUAAUGGUAACGCGUCUCCCUCCUAAGGAGAAGACCGUGGGUUCGAGUCCCGUACGCAACG here?
A: Its yeast fitness is 0.582.

Q: With GUUCCGUUGGCGUAAUGGUAACGCGUCUCCCUCCUAAGGAGAAGACCGCGGGUUCGAGUGCCGUACGGAACG as the variant, how does the yeast fitness read?
A: Its yeast fitness is 0.651.

Q: With GUUCCGUUGGCGUAAUGGUAACGCGUCUCCCUCCUAAGGAGAAGACCGCGGGUUCGAGUGCCGUACGGCACG as the variant, how does the yeast fitness read?
A: The yeast fitness was ≤ 0.5.

Q: Which yeast fitness does the source give for GUUCCGUUGGCGUAAUGGUAACGCGUCUCCCUCCUAAGGAGAAGACCGCGGGUUCGAGUUCCGUACGGAACG here?
A: The yeast fitness was 0.722.

Q: With GUUCCGUUGGCGUAAUGGUAACGCGUCUCCCUCCUAAGGAGAAGACCGCGGGUUCGAGUCGCGUCCGGAACG as the variant, how does the yeast fitness read?
A: The yeast fitness was ≤ 0.5.

Q: With GUUCCGUUGGCGUAAUGGUAACGCGUCUCCCUCCUAAGGAGAAGACCGCGGGUUCGAGUCCGGUCCGGAACG as the variant, how does the yeast fitness read?
A: Its yeast fitness is ≤ 0.5.

Q: For GUUCCGUUGGCGUAAUGGUAACGCGUCUCCCUCCUAAGGAGAAGACCGCGGGUUCGAGUCCCGUAAGGAACG, which yeast fitness is on record?
A: Its yeast fitness is 0.775.

Q: With GUUCCGUUGGCGUAAUGGUAACGCGUCUCCCUCCUAAGGAGAAGACCACGGGUUCGAGUCCCGUACGGAACG as the variant, how does the yeast fitness read?
A: Its yeast fitness is 0.96.
